Assay results collected from several papers.
Lines come from different studies, so protocols differ.
Target: Activated CDC42 kinase 1 (TNK2, Homo sapiens, UniProt Q07912)

SMILES	effect on	mode	method	tested at	measurement	value
CC(C)(C)c1cc(C=C(C#N)C#N)cc(Br)c1O	enzyme activity	inhibitor		0.5 µM	remaining activity	93.1%
COc1cc(Nc2ncc(F)c(Nc3ccc4c(n3)NC(=O)C(C)(C)O4)n2)cc(OC)c1OC	binding			10 µM	inhibition	99%
COc1cc(Cl)c(C(=O)N[C@@H](CN[C@H]2CC[C@@H](N)CC2)Cc2ccc(C#N)cc2)cc1-c1ccc(CN[C@H](C)c2ccc(C)cc2)o1	enzyme activity	inhibitor		1 µM	remaining activity	107%
Cn1cc(-c2cc(F)cc(N3CCn4c(cc5c4CCCC5)C3=O)c2CO)cc(Nc2ccc(N3CCN(C4COC4)CC3)cn2)c1=O	enzyme activity	inhibitor		0.1 µM	inhibition	1%
Cn1cncc1[C@](O)(COc1ccc(C#N)cc1-c1ccc(OC(F)(F)F)cc1)c1ccc(C#N)cc1	cell-free assay		competition with immobilised ligand	1 µM	remaining binding	100%
Cn1cc(-c2cccc(N3CCc4c(sc5c4CC(C)(C)C5)C3=O)c2CO)cc(Nc2ccncn2)c1=O	enzyme activity	inhibitor		1 µM	inhibition	0%
Nc1ncc(-c2nc(N3CCOCC3)nc(N3CCOCC3)n2)c(C(F)F)n1	binding		competition with immobilised ligand	10 µM	remaining binding	85%
O=c1[nH]c2ccccc2n1C1CCN(Cc2ccc(-c3[nH]c4cc5ncnc5cc4nc3-c3ccccc3)cc2)CC1	cell-free assay			0.5 µM	remaining signal	92.3%
COc1ncccc1-c1cnn2ccc(N3CCN(C(=O)OC(C)C)CC3)nc12	binding		competition with immobilised ligand	1 µM	remaining binding	94%
